Test results published in ChEMBL document CHEMBL4732082, “Development of novel benzimidazole-derived neddylation inhibitors for suppressing tumor growth invitro and invivo” (Eur J Med Chem, 2021).

Experiments:
[1] = test system: A549; test: Antiproliferative activity against human A549 cells assessed as inhibition of cell proliferation at 100 uM incubated for 48 hrs by CCK-8 assay relative to control; type: functional; set-up: scale not given: the % may be the effect or the level left
In short: (§1)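 Cells from ATCC, passaged six times, grown in DMEM with 10% FBS and penicillin/streptomycin at 37 °C under 5% CO2. Seeded at 2500 cells/well, cultured overnight, treated 48 h, viability read by CCK-8. Run in triplicate; values are the mean of three experiments.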

[2] = target: T1, NEDD8-activating enzyme E1 regulatory subunit (Homo sapiens) (UniProt Q13564); test: Inhibition of NAE (unknown origin)-mediated neddylation assessed as suppression of cullin1-Nedd8 adduct formation at 25 uM preincubated for 10 mins followed by ATP addition and measured after 30 mins by immunoblot analysis relative to control; conditions: time 40.0 min
T1 sequence (whole entry): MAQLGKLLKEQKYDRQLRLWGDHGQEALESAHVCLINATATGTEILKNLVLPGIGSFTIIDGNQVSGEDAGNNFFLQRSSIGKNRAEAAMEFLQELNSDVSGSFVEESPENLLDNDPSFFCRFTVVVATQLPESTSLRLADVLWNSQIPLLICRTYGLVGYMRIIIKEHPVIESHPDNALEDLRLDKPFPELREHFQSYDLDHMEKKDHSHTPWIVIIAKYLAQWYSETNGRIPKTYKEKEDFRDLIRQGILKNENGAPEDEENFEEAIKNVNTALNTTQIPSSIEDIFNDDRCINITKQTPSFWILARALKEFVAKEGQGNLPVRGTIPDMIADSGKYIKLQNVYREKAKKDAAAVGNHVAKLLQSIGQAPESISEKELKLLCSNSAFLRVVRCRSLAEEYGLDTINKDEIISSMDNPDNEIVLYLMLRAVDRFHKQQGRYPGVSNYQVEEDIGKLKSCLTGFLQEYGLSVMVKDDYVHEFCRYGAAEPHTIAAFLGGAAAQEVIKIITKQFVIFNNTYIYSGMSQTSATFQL

[3] = test system: A549; test: Antiproliferative activity against human A549 cells incubated for 48 hrs by CCK-8 assay; type: functional, cell-based; conditions: A549, 48 h; in short: as §1
[4] = test system: BEAS-2B; test: Cytotoxicity against human BEAS-2B cells incubated for 48 hrs by CCK-8 assay; type: cell-based; in short: as §1
[5] = Cytotoxicity against human […] cells incubated for 48 hrs by CCK-8 assay; type: cell-based; in short: as §1
[6] = target: T2, NEDD8-activating enzyme E1 catalytic subunit (Homo sapiens, UniProt Q8TBC4); test: Inhibition of NAE (unknown origin)-mediated neddylation assessed as suppression of cullin1-Nedd8 adduct formation preincubated for 10 mins followed by ATP addition and measured after 30 mins by immunoblot analysis
T2 sequence (Q8TBC4 whole entry): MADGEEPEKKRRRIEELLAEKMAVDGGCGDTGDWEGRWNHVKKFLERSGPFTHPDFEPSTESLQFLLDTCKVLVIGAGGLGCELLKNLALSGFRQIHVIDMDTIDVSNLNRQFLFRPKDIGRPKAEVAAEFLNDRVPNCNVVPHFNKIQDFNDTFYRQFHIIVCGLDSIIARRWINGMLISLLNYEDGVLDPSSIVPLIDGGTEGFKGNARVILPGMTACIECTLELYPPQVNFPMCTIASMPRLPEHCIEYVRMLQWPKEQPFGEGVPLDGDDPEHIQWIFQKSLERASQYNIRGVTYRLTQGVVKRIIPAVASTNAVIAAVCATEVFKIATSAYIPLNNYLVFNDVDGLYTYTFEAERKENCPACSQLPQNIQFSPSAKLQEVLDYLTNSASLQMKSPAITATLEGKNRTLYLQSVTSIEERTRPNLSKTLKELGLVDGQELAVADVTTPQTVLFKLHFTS

[7] = test system: NCI-H1299; test: Antiproliferative activity against human H1299 cells incubated for 48 hrs by CCK-8 assay; type: functional, cell-based; conditions: NCI-H1299, 48 h; in short: as §1

Structure (SMILES)	Activity [1]	inhibition [2]	also measured
CCOc1nc2cccc(C(=O)NCCCN(C)C)c2n1Cc1ccc(-c2ccccc2-c2nnn[nH]2)cc1	9.8%	29.5%	
CCOc1nc2cccc(C(=O)NC3CC3)c2n1Cc1ccc(-c2ccccc2-c2nnn[nH]2)cc1	11.3%	30.9%	
CCOc1nc2ccc(C(=O)OC(C)OC(=O)OC3CCCCC3)cc2n1Cc1ccc(-c2ccccc2-c2nnn[nH]2)cc1 (stereo not drawn)	56.9%	43.2%	
CCOc1nc2cccc(C(=O)NCCc3cccc(OC)c3)c2n1Cc1ccc(-c2ccccc2-c2nnn[nH]2)cc1	57.7%	43.6%	
CCOc1nc2cccc(C(=O)NCCCNC3CCCCC3)c2n1Cc1ccc(-c2ccccc2-c2nnn[nH]2)cc1	11.2%	29.4%	
CCOc1nc2cccc(C(=O)NCCc3ccc(Br)cc3)c2n1Cc1ccc(-c2ccccc2-c2nnn[nH]2)cc1	51.4%	66.1%	
CCOc1nc2cccc(C(=O)OC(C)OC(=O)OC3CCCCC3)c2n1Cc1ccc(-c2ccccc2-c2nn[nH]n2)cc1 (stereo not drawn) [CANDESARTAN CILEXETIL]	69.2%	87.8%	IC50 [3]: 65.9 µM; IC50 [4]: 79.8 µM; IC50 [5]: 82.7 µM
CCOc1nc2cccc(C(=O)NCCCCc3ccccc3)c2n1Cc1ccc(-c2ccccc2-c2nnn[nH]2)cc1	<20%	64.6%	
CCOc1nc2cccc(C(=O)NCCc3ccc(Cl)cc3)c2n1Cc1ccc(-c2ccccc2-c2nnn[nH]2)cc1	36.2%	47.6%	
CCOc1nc2cc(C(=O)OC(C)OC(=O)OC3CCCCC3)ccc2n1Cc1ccc(-c2ccccc2-c2nnn[nH]2)cc1 (stereo not drawn)	33.3%	44.7%	
CCOc1nc2cccc(C(=O)NOCc3ccccc3)c2n1Cc1ccc(-c2ccccc2-c2nnn[nH]2)cc1	24.3%	39.8%	
CCOc1nc2cccc(C(=O)NCCc3ccc([N+](=O)[O-])cc3)c2n1Cc1ccc(-c2ccccc2-c2nnn[nH]2)cc1	53.5%	47.5%	
CCOc1nc2cccc(C(=O)NCCc3cc(Cl)ccc3Cl)c2n1Cc1ccc(-c2ccccc2-c2nnn[nH]2)cc1	77.6%	82.9%	IC50 [3]: 39.3 µM; IC50 [6]: 6.67 µM; IC50 [4]: 80.8 µM; IC50 [7]: 36.7 µM; IC50 [5]: 64.9 µM
CCOc1nc2cccc(C(=O)Nc3ccc(OC)cc3)c2n1Cc1ccc(-c2ccccc2-c2nnn[nH]2)cc1	10.5%	25.8%	
CCOc1nc2cccc(C(=O)Nc3ccccc3)c2n1Cc1ccc(-c2ccccc2-c2nnn[nH]2)cc1	13.1%	34.6%	
CCOc1nc2cccc(C(=O)NC3CCCC3)c2n1Cc1ccc(-c2ccccc2-c2nnn[nH]2)cc1	11.9%	39.7%	
CCCC(=O)N(Cc1ccc(-c2ccccc2-c2nnn[nH]2)cc1)c1ccccc1C(=O)OC(C)OC(=O)OC1CCCCC1 (stereo not drawn)	15.2%	32.6%	
CCOc1nc2cccc(C(=O)NC(c3ccccc3)c3ccccc3)c2n1Cc1ccc(-c2ccccc2-c2nnn[nH]2)cc1	31.6%	35.7%	
CCOc1nc2cccc(C(=O)NCc3ccc(F)cc3)c2n1Cc1ccc(-c2ccccc2-c2nnn[nH]2)cc1	35.4%	38.1%	
CCOc1nc2cccc(C(=O)NCc3ccc4c(c3)OCO4)c2n1Cc1ccc(-c2ccccc2-c2nnn[nH]2)cc1	53.19%	47.9%	
CCOC(=O)CNC(=O)c1cccc2nc(OCC)n(Cc3ccc(-c4ccccc4-c4nnn[nH]4)cc3)c12	32.7%	46.5%	
CCOc1nc2cccc(C(=O)N[C@H]3CC[C@H](C(=O)OC)CC3)c2n1Cc1ccc(-c2ccccc2-c2nnn[nH]2)cc1	9.2%	28.6%	

Structure (SMILES)	Activity [1]	inhibition [2]	also measured
CCOc1nc2cccc(C(=O)OC(C)OC(=O)OC3CCCCC3)c2n1Cc1ccc(-c2ccccc2-c2noc(=O)[nH]2)cc1 (stereo not drawn)	14.6%	34.2%	
NS(=O)(=O)OC[C@@H]1C[C@@H](n2ccc3c(N[C@H]4CCc5ccccc54)ncnc32)C[C@@H]1O [PEVONEDISTAT]	91.4%	90.5%	IC50 [3]: 0.63 µM; IC50 [4]: 1.22 µM; IC50 [7]: 0.49 µM; IC50 [5]: 4.03 µM
CCOc1nc2cccc(C(=O)NCCc3ccc(C)cc3)c2n1Cc1ccc(-c2ccccc2-c2nnn[nH]2)cc1	15.7%	32.1%	
CCOc1nc2cccc(C(=O)NCCCOC)c2n1Cc1ccc(-c2ccccc2-c2nnn[nH]2)cc1	10.1%	27.9%	
CCOc1nc2cccc(C(=O)Nc3ccc(S(N)(=O)=O)cc3)c2n1Cc1ccc(-c2ccccc2-c2nnn[nH]2)cc1	54.4%	60.9%	
CCOc1nc2cccc(C(=O)OC(C)OC(=O)OC3CCCCC3)c2n1Cc1ccc(-c2ccccc2)cc1 (stereo not drawn)	34.2%	29.5%	
CCOc1nc2cccc(C(=O)NCCc3ccccc3Cl)c2n1Cc1ccc(-c2ccccc2-c2nnn[nH]2)cc1	36.6%	57.4%	
CCOc1nc2cccc(C(=O)NCCc3c[nH]c4ccccc34)c2n1Cc1ccc(-c2ccccc2-c2nnn[nH]2)cc1	71.6%	74.7%	IC50 [3]: 19.1 µM; IC50 [6]: 9.94 µM; IC50 [4]: 37.9 µM; IC50 [7]: 18.2 µM; IC50 [5]: 44.7 µM
CCOc1nc2cccc(C(=O)NCCc3c(Cl)cccc3Cl)c2n1Cc1ccc(-c2ccccc2-c2nnn[nH]2)cc1	45.5%	86.7%	
CCCNC(=O)c1cccc2nc(OCC)n(Cc3ccc(-c4ccccc4-c4nnn[nH]4)cc3)c12	12.5%	32.6%	
CCOc1nc2cccc(C(=O)NCc3ccco3)c2n1Cc1ccc(-c2ccccc2-c2nnn[nH]2)cc1	18.9%	37.5%	
CCOc1nc2ccccc2n1Cc1ccc(-c2ccccc2-c2nn[nH]n2)cc1	9.5%	18.9%	
CCOc1nc2cccc(C(=O)Nc3ccncc3)c2n1Cc1ccc(-c2ccccc2-c2nnn[nH]2)cc1	39.5%	39.8%	
CCOc1nc2cccc(C(=O)OC(C)OC(=O)OC3CCCCC3)c2n1Cc1ccc(-c2ccccc2-c2nnnn2C)cc1 (stereo not drawn)	16.8%	41.2%	
CCOc1nc2cccc(C(=O)NCc3ccccc3)c2n1Cc1ccc(-c2ccccc2-c2nnn[nH]2)cc1	54.5%	48.9%	
CCOc1nc2cccc(C(=O)Nc3ccc4c(c3)OCO4)c2n1Cc1ccc(-c2ccccc2-c2nnn[nH]2)cc1	16.7%	34.9%	
CCOc1nc2cccc(C(=O)Nc3ccc(F)cc3)c2n1Cc1ccc(-c2ccccc2-c2nnn[nH]2)cc1	66.3%	45.3%	
CCOc1nc2cccc(C(=O)NCCc3ccccc3)c2n1Cc1ccc(-c2ccccc2-c2nnn[nH]2)cc1	43.8%	39.4%	
CCOc1nc2cccc(C(=O)NC3CCCCC3)c2n1Cc1ccc(-c2ccccc2-c2nnn[nH]2)cc1	12.1%	36.8%	
CCOc1nc2cccc(C(=O)NCCc3ccc4c(c3)OCO4)c2n1Cc1ccc(-c2ccccc2-c2nnn[nH]2)cc1	14.2%	35.7%	
CCOc1nc2cccc(C(=O)NCCc3ccc(F)cc3F)c2n1Cc1ccc(-c2ccccc2-c2nnn[nH]2)cc1	12.5%	35.8%	
